The test system of data set [1] is HEK293. Description: Cytotoxicity against human HEK293 cells assessed as cell viability at 50 uM measured after 24 hrs by Alamar Blue assay. The data set is classed as toxicity, cell-based. The settings on record: hek293, 24 h.
The target of data set [2] is T1, Polyamine deacetylase HDAC10 (Danio rerio) (UniProt F1QCV2).
T1 sequence (whole entry): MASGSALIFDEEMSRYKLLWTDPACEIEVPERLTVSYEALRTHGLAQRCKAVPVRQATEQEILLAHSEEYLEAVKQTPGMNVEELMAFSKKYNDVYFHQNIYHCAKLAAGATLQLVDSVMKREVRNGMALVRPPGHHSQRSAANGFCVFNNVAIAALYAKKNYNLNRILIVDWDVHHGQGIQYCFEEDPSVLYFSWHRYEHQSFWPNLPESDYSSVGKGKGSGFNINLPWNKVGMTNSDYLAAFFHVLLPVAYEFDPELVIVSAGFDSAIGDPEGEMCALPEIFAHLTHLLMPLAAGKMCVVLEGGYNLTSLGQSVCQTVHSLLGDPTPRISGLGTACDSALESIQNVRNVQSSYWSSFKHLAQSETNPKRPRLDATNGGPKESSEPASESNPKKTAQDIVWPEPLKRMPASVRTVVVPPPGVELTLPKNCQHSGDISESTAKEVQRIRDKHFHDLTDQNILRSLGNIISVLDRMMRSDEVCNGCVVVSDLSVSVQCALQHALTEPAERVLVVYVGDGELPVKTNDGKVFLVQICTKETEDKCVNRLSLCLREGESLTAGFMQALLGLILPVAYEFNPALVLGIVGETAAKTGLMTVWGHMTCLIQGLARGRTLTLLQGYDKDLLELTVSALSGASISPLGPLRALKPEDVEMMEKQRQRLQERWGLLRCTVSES
As to the kind of experiment: Inhibition of zebra fish HDAC10 using Ac-spermidine-AMC as substrate incubated for 25 mins at 10 uM and measured by fluorescence assay relative to control. The method, boiled down: (§1)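 Ac-spermidine-AMC at 10.5 μM final in pH 7.9 phosphate buffer (NaCl, EDTA, glycerol, Mesna, Tween 20); inhibitors in DMSO. 25 min at 25 °C, stopped with NDA in borate pH 9.5. Read at Ex 330/Em 390 nm; IC50 by nonlinear regression.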

Data set [3] addresses T2, Polyamine deacetylase HDAC10 (Danio rerio, UniProt F1QCV2).
T2 sequence (F1QCV2 whole entry): T1 sequence (whole entry)
As to the kind of experiment: Inhibition of zebra fish HDAC10 using Ac-spermidine-AMC as substrate incubated for 25 mins and measured by fluorescence assay. The method, boiled down:
as §1

Data set [4] addresses T3, Histone deacetylase 1 (Homo sapiens, UniProt Q13547). Description: Inhibition of recombinant human HDAC1 using ZMAL (Z-(Ac)Lys-AMC as substrate incubated for 20 mins and measured by homogenous fluorescence assay.
The target of data set [5] is T4, Protein deacetylase HDAC6 (Homo sapiens, UniProt Q9UBN7).
T4 sequence (Q9UBN7 whole entry): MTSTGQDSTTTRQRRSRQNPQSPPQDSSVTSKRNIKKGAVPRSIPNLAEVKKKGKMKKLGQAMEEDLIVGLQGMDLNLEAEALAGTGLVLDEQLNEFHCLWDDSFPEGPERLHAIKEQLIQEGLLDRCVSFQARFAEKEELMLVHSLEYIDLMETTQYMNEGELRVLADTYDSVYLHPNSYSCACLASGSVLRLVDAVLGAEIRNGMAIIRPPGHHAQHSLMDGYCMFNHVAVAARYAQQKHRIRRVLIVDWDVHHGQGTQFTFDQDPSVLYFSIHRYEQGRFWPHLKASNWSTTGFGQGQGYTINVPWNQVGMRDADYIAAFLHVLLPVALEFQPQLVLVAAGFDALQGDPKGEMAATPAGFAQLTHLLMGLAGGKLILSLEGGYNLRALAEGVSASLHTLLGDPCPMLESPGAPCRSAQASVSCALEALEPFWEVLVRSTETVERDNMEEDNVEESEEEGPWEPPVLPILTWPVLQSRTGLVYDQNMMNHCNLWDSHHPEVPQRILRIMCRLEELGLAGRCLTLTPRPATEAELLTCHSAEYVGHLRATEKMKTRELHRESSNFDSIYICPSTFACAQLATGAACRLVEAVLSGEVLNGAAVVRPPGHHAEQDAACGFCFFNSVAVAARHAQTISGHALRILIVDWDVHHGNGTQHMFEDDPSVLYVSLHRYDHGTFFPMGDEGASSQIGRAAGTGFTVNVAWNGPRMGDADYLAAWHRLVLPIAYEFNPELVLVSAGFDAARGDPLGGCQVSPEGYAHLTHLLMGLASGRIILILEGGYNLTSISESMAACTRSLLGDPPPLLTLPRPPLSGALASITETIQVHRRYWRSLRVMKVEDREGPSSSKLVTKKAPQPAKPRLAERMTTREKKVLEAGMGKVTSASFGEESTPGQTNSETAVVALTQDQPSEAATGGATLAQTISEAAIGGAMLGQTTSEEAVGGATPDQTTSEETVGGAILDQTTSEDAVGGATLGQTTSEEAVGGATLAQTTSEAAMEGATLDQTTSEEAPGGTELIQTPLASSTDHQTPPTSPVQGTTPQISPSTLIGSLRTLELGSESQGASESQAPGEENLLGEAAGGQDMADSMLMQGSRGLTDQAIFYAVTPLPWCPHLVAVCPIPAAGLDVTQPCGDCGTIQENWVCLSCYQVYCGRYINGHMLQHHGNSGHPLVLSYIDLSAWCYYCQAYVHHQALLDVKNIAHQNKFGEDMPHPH
As to the kind of experiment: Inhibition of recombinant human HDAC6 using ZMAL (Z-(Ac)Lys-AMC as substrate incubated for 20 mins and measured by homogenous fluorescence assay.

In data set [6] the target is T5, Histone deacetylase 8 (Homo sapiens, UniProt Q9BY41).
T5 sequence (Q9BY41 whole entry): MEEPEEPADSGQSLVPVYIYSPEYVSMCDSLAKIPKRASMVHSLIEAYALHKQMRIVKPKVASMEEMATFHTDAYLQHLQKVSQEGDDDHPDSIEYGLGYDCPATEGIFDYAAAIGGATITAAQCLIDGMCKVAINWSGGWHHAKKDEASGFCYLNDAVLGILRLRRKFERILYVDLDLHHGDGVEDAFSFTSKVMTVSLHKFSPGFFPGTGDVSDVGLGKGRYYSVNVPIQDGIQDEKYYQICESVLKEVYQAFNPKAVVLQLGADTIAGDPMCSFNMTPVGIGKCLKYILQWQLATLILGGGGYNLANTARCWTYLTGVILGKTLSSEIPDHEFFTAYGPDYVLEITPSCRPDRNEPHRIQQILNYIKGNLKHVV
Description: Inhibition of recombinant human HDAC8 using H2N-Arg- His-Lys(Ac)-Lys(Ac)-AMC as substrate incubated for 90 mins and measured after 20 mins by fluorescence assay. The method, boiled down:
(§2)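 Recombinant hHDAC8 run per a commercial fluorometric HDAC8 kit protocol. Substrate H2N-Arg-His-Lys(Ac)-Lys(Ac)-AMC at 50 μM with enzyme and rising inhibitor concentrations, 90 min at 37 °C. Stop solution with inhibitor plus trypsin added, developed 20 min at 37 °C. Read at Ex 355/Em 460 nm.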

For data set [7], the target named is T3, Histone deacetylase 1. Description: Inhibition of recombinant human HDAC1 using ZMAL (Z-(Ac)Lys-AMC as substrate incubated for 20 mins at 10 uM and measured by homogenous fluorescence assay relative to control.
Data set [8] has as its target T3, Histone deacetylase 1. As to the kind of experiment: Inhibition of recombinant human HDAC1 using ZMAL (Z-(Ac)Lys-AMC as substrate incubated for 20 mins at 1 uM and measured by homogenous fluorescence assay relative to control.
For data set [9], the target named is T6, Protein deacetylase HDAC6 (Homo sapiens) (UniProt Q9UBN7).
T6 sequence (whole entry): T4 sequence (Q9UBN7 whole entry)
Description: Inhibition of HDAC6 in human MV4-11 cells assessed as fold-induction of tubulin acetylation at 15 uM measured by immunoblotting method. The data set is classed as cell-based. The method, boiled down: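 MV4–11 cells treated 24 h with 2–15 μM test compounds or 0.5 μM marbostat-100 as HDAC6 reference, with solvent control. Whole-cell lysates immunoblotted for acetylated tubulin-α, β-actin as loading control. Blots quantified and expressed as fold change over untreated cells; n = 2.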
(A western blot detects proteins with antibodies after separation by electrophoresis.)

Data set [10] deals with MV4-11. As to the kind of experiment: Induction of autophagy in human MV4-11 cells assessed as slight increase in HDAC10 at 2 to 15 uM measured by immunoblotting method. The data set is classed as functional, cell-based. Conditions: dose 2-15 µM.
In data set [11] the target is T6, Protein deacetylase HDAC6 (Homo sapiens). As to the kind of experiment: Inhibition of recombinant human HDAC6 using ZMAL (Z-(Ac)Lys-AMC as substrate incubated for 20 mins at 10 uM and measured by homogenous fluorescence assay relative to control.
For data set [12] the target is unchanged. As to the kind of experiment: Inhibition of recombinant human HDAC6 using ZMAL (Z-(Ac)Lys-AMC as substrate incubated for 20 mins at 1 uM and measured by homogenous fluorescence assay relative to control.
For data set [13], the target named is T7, Histone deacetylase 8 (Homo sapiens) (UniProt Q9BY41).
T7 sequence (whole entry): T5 sequence (Q9BY41 whole entry)
Description: Inhibition of recombinant human HDAC8 using H2N-Arg- His-Lys(Ac)-Lys(Ac)-AMC as substrate incubated for 90 mins at 10 uM and measured after 20 mins by fluorescence assay relative to control. The method, boiled down:
as §2

Data set [14] concerns the target T7, Histone deacetylase 8 (Homo sapiens). As to the kind of experiment: Inhibition of recombinant human HDAC8 using H2N-Arg- His-Lys(Ac)-Lys(Ac)-AMC as substrate incubated for 90 mins at 1 uM and measured after 20 mins by fluorescence assay relative to control. The method, boiled down: as §2

The source made the active and inactive calls. No cut-off for these calls is given here.

T3 sequence (Q13547 whole entry): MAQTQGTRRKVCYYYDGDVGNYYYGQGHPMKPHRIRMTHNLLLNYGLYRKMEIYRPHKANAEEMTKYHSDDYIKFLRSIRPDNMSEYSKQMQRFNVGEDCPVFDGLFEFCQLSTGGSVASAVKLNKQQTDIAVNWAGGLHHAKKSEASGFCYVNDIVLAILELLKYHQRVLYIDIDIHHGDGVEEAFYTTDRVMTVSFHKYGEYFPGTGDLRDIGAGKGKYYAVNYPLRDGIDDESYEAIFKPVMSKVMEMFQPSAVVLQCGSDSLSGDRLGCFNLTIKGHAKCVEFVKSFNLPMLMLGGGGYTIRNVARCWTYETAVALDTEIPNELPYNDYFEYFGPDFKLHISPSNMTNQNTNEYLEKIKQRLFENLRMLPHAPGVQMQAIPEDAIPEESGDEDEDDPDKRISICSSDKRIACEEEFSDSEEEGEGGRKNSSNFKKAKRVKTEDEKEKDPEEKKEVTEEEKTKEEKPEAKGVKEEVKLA

Consider `Cc1ccc(CN2CCC(/C=C/C(=O)NO)CC2)cc1`, for which, in data set [1], the Activity is 104.9%. For the same compound, in data set [2], the inhibition was determined as 23%.

In the case of `O=C(/C=C/C1CCN(Cc2ccc(Cl)cc2)CC1)NO`, the 50% inhibitory concentration (IC50) in data set [3] stood at 0.033 µM; in [4] it was 9 µM; in data set [5], 0.43 µM; in [6] it was 0.95 µM. Besides, the Activity in data set [1] was 84.6%.

Take `Cn1cc(CN2CCC(/C=C/C(=O)NO)CC2)c2ccccc21`: the IC50 in data set [3] came out at 0.058 µM; in data set [5], 2.42 µM; in [6], 0.92 µM. Besides, the inhibition turned out to be 67% in [7] and 12% in data set [8]. For the same compound, the fold change (FC) in data set [9] worked out at 36. In [10], the outcome was Active. In data set [1], the Activity turned out to be 68.2%.

For `O=C(NO)c1ccc(CNCc2cccs2)cc1`, the 50% inhibitory concentration (IC50) is 0.106 µM in data set [3], 0.158 µM in data set [5] and 3.2 µM in data set [6]. The inhibition amounted to 68% in [7] and 15% in [8]. For the same compound, in data set [1], the Activity turned out to be 71.6%.

Compound `O=C(/C=C/C1CCN(Cc2ccccc2)CC1)NO` gave an IC50 in data set [3] of 0.53 µM. In addition, the inhibition in data set [7] stood at 62%; in data set [8] it was 12%; in [11] it was 89%; in [12], 34%. Further, the Activity in data set [1] turned out to be 100.9%.

In the case of `O=C(/C=C/C1CCN(Cc2cccc(Cl)c2)CC1)NO`, the IC50 in data set [3] is 0.06 µM. For the same compound, the inhibition in data set [7] stood at 67%; in [8] it was 24%; in [11], 83%; in [12] it was 40%. The Activity in data set [1] stood at 88.6%.

On to `O=C(NO)c1ccc(CNCc2ccccc2)cc1`, for which the IC50 in data set [3] is 0.037 µM; in data set [5], 0.21 µM; in data set [6], 3.5 µM. The inhibition is 49% in data set [7] and 19% in data set [8]. Moreover, in [1], the Activity turned out to be 77.1%.

Turning to `O=C(/C=C/C1CCN(Cc2cccc3ccccc23)CC1)NO`, the half-maximal inhibitory concentration (IC50) in data set [3] was determined as 0.02 µM; in [4], 3 µM; in data set [5], 3.7 µM. The fold change (FC) in [9] was found to be 36. Besides, the outcome in data set [10] was Active. The Activity in [1] is 51.6%.

For the compound `O=C(NO)c1ccc(CNCc2ccsc2)cc1`, the concentration for half-maximal inhibition (IC50) in data set [3] was 0.024 µM; in data set [5] it was 0.177 µM; in [6] it was 1.9 µM. Also, the inhibition in data set [7] was 50%; in [8], 16%. Further, the Activity in data set [1] was 81.5%.

Turning to `CN1CCN(Cc2ccc(C(=O)NO)cc2)CC1`, the IC50 was found to be 0.043 µM in data set [3] and 0.28 µM in data set [5]. Further, the figures for the inhibition in [7] and in data set [8] were 54% and 6%, respectively. Moreover, the Activity in data set [1] stood at 86.4%.

For the compound `O=C(/C=C/C1CCN(Cc2csc3ccccc23)CC1)NO`, the IC50 in data set [3] worked out at 0.062 µM; in data set [5], 1.4 µM; in data set [6], 1.3 µM. Besides, the inhibition in data set [7] was 66%; in [8] it was 29%. Further, in data set [1], the Activity was found to be 88.2%.

`O=C(/C=C/C1CCN(CCc2ccccc2)CC1)NO`: the figures for the IC50 in data set [3], in data set [4] and in data set [5] were 0.011 µM, 16 µM and 4.4 µM, respectively. For the same compound, the Activity in data set [1] is given as 54.4%.

In the case of `O=C(/C=C/C1CCN(Cc2ccc(-c3ccccc3)cc2)CC1)NO`, the inhibition in data set [7] turned out to be 56%; in data set [8] it was 22%; in data set [11], 72%; in data set [12], 29%; in data set [13], 91%; in [14], 54%. The compound further displayed an inhibition in data set [2] of 46%. In addition, the Activity in data set [1] came out at 55%.

In the case of `CN1CCc2c(c3ccccc3n2Cc2ccc(C(=O)NO)cc2)C1` [TUBASTATIN A], 0.22 µM corresponded to half-maximal inhibition in [3] (IC50).

As usually defined, the inhibition is the share of the control response that was lost under treatment. As a reminder, the IC50 is the concentration that gives 50% inhibition.
